Assay [1] addresses T1, NAD-dependent protein deacetylase sirtuin-1 (Homo sapiens, UniProt Q96EB6).
T1 sequence (Q96EB6 whole entry): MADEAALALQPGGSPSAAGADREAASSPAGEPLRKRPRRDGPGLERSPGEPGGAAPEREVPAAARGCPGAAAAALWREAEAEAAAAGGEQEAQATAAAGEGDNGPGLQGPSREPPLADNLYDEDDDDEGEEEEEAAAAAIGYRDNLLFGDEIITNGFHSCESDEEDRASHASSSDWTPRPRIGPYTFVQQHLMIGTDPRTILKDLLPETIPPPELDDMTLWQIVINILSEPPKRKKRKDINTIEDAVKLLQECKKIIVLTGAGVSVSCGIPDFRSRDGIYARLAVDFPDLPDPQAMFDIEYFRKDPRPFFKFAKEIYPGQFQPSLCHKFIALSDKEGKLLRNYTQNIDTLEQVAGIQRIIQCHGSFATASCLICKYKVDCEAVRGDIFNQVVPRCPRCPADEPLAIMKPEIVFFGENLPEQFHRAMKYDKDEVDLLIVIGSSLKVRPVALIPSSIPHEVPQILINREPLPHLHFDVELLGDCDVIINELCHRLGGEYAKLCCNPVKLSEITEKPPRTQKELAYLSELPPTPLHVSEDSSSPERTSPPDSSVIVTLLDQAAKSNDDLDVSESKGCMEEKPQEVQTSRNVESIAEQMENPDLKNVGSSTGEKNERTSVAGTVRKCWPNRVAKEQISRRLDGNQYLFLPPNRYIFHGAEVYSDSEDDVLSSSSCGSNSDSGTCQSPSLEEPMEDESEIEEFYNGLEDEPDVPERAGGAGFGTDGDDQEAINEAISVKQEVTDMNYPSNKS
Briefly: Inhibition of human recombinant SIRT1 using Fluor de Lys-SIRT as substrate incubated for 60 mins prior to substrate addition measured after 60 mins by fluorimetric analysis. The procedure, abridged: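 Human recombinant SIRT1 run the same way: 60 min at 37 °C with 1 mM NAD⁺ and serial compound dilutions, then 25 μM Fluor de Lys-SIRT substrate for 60 min. Stopped with nicotinamide-containing Developer II and read 45 min later at ex 360/em 460 nm. IC₅₀ from logit regression of % inhibition vs control; means of ≥3 experiments.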

Assay [2] addresses T2, NAD-dependent protein deacetylase sirtuin-2 (Homo sapiens, UniProt Q8IXJ6).
T2 sequence (Q8IXJ6 whole entry): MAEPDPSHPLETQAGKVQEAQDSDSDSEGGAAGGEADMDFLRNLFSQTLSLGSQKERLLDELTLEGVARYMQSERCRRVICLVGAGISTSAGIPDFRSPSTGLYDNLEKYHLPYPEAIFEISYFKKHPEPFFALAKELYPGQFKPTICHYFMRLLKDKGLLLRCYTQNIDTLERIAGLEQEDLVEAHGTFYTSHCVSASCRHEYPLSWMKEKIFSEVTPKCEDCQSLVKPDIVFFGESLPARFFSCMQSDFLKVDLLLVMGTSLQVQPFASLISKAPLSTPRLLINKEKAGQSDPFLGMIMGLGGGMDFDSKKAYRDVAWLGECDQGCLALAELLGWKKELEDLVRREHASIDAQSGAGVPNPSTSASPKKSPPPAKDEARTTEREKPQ
Put plainly: Inhibition of human recombinant SIRT2 using Fluor de Lys-SIRT as substrate incubated for 60 mins prior to substrate addition measured after 60 mins by fluorimetric analysis. The procedure, abridged:
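Human recombinant SIRT2 preincubated with 1 mM NAD⁺ and serial compound dilutions for 60 min at 37 °C, then 25 μM Fluor de Lys-SIRT substrate added. Reaction stopped at 60 min with Developer II containing nicotinamide. Fluorescence read 45 min later at ex 360/em 460 nm. % inhibition taken against control wells. IC₅₀ obtained by regression of log[Inh] vs logit % inhibition; means of ≥3 experiments.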

The IC50 is the concentration at which inhibition is half-maximal.

Where only a bound is given, the exact number is not on record here.

Regarding `Cc1ccccc1CCOc1cccc(Nc2ccccc2C(N)=O)c1`, the IC50 in assay [1] was more than 100 µM; in assay [2], 1.8 µM. In the same order, the values of `COC(=O)c1ccc(Nc2ccccc2C(N)=O)cc1` are more than 100 µM and 83 µM. The like results for `NC(=O)c1ccccc1Nc1cccc(OCC2CCCCC2)c1` were, in that order, 210 µM and 24 µM. The like results for `NC(=O)c1ccccc1Nc1cccc(OCCc2ccccc2Br)c1` were, in that order, more than 100 µM and 1.1 µM. For the compound `CN(Cc1ccccc1)C(=O)c1cccc(Nc2ccccc2C(N)=O)c1`, the IC50 was more than 100 µM in assay [1] and 40 µM in assay [2]. In the case of `Cc1cccc(Nc2ccccc2C(N)=O)c1`, in assay [2], the IC50 turned out to be 72 µM. With `NC(=O)c1ccccc1Nc1ccc(NC(=O)c2cccnc2)cc1`, the 50% inhibitory concentration (IC50) in assay [1] is more than 100 µM; in assay [2], 38 µM. Regarding `NC(=O)c1ccccc1Nc1cccc(CCC(=O)O)c1`, the IC50 in assay [1] is 93 µM; in assay [2], more than 100 µM. The like results for `NC(=O)c1ccccc1Nc1ccc(C(=O)Nc2ccccc2)cc1` were, in that order, more than 100 µM and 23 µM. In the same order, the values of `O=C(O)c1ccccc1Nc1ccccc1` [FENAMIC ACID] are 68 µM and more than 100 µM. On to `NC(=O)c1ccccc1NCc1ccccc1`, for which, in assay [2], the IC50 is more than 100 µM. Same read-out and setting: the value for `COC(=O)/C=C/c1cccc(Nc2ccccc2C(N)=O)c1` was 32 µM. Consider `NC(=O)c1ccccc1Nc1cccc(OCCc2cccc(Cl)c2)c1`, for which the IC50 in assay [1] is more than 100 µM; in assay [2], 2 µM. As for `CNC(=O)c1ccccc1Nc1ccccc1`, the IC50 in assay [1] and in assay [2] was more than 100 µM throughout.

For `COC(=O)CCc1cccc(Nc2ccccc2C(N)=O)c1`, the IC50 in assay [2] amounted to 93 µM. For `NC(=O)c1ccccc1Nc1ccc(Oc2ccccc2)cc1`, the IC50 in assay [1] and in assay [2] was more than 100 µM throughout. For the compound `NC(=O)c1ccccc1Nc1cccc(-c2ccccc2)c1`, the half-maximal inhibitory concentration (IC50) in assay [2] was 33 µM. For the compound `NC(=O)c1ccccc1Nc1cccc(OCCc2ccc(Cl)cc2)c1`, the results for the IC50 in assay [1] and in assay [2] were more than 100 µM and 0.83 µM, respectively. As for `N#Cc1ccc(Nc2ccccc2C(N)=O)cc1`, the IC50 in assay [2] was determined as 93 µM.

For `NC(=O)c1ccccc1Nc1cccc(OCCCc2ccccc2)c1`, the IC50 in assay [1] was more than 300 µM; in assay [2], 4.3 µM. The like results for `CC(=O)Nc1ccc(Nc2ccccc2C(N)=O)cc1` were, in that order, more than 100 µM and 77 µM. The like results for `NC(=O)c1ccccc1Nc1ccc2ccccc2c1` were, in that order, more than 100 µM and more than 100 µM.

In the case of `COC(=O)c1cccc(Nc2ccccc2C(N)=O)c1`, the IC50 in assay [1] and in assay [2] was more than 100 µM in each case. As for `COc1ccc(Nc2ccccc2C(N)=O)cc1`, the IC50 was more than 100 µM in assay [1] and 80 µM in assay [2]. The like results for `NC(=O)c1ccccc1Nc1ccc(CCc2ccccc2)cc1` were, in that order, more than 100 µM and 88 µM. For the compound `NC(=O)c1ccccc1Nc1ccc(C(=O)O)cc1`, in assay [2], the IC50 was more than 100 µM. The same measure, in the same setting: the value for `NC(=O)c1ccccc1Nc1cccc(CCO)c1` was more than 100 µM. With `NC(=O)c1ccccc1Nc1ccc(NC(=O)C2CCNCC2)cc1`, the half-inhibitory concentration (IC50) was more than 100 µM in assay [1] and 53 µM in assay [2].

Turning to `NC(=O)c1ccccc1Nc1ccc(/C=C\c2ccccc2)cc1`, the results for the IC50 in assay [1] and in assay [2] were more than 100 µM and 20 µM, respectively. In the same order, the values of `NC(=O)c1ccccc1Nc1ccc(NC(=O)c2ccccn2)cc1` are more than 100 µM and more than 100 µM. As to `NC(=O)c1ccccc1Nc1ccccc1` [ANILINOBENZAMIDE], in assay [2], the IC50 was more than 100 µM. `NC(=O)c1ccccc1Nc1cccc(OCCc2ccc(F)cc2)c1`: the IC50 in assay [1] is more than 100 µM; in assay [2] it was 2.7 µM. In the same order, the values of `NC(=O)c1ccccc1Nc1cccc(C(=O)O)c1` are more than 100 µM and more than 100 µM. For `NC(=O)c1ccccc1Nc1ccc(NC(=O)C2CCCCC2)cc1`, the figures for the IC50 in assay [1] and in assay [2] were more than 100 µM and 25 µM, respectively.

`NC(=O)c1ccccc1Nc1cccc(Oc2ccccc2)c1`: the IC50 in assay [2] worked out at 25 µM. Consider `CN(C)C(=O)c1ccccc1Nc1ccccc1`, for which the half-inhibitory concentration (IC50) in assay [1] and in assay [2] was more than 100 µM throughout. With `NC(=O)c1ccccc1Nc1cccc(OCCc2ccccc2F)c1`, the IC50 is more than 100 µM in assay [1] and 2 µM in assay [2]. With `NC(=O)c1ccccc1Nc1cccc(C(F)(F)F)c1`, in assay [2], the IC50 is 100 µM. For `NC(=O)c1ccccc1Nc1ccc(NC(=O)c2ccncc2)cc1`, the IC50 in assay [1] and in assay [2] was more than 100 µM in each case. Take `NC(=O)c1ccccc1Sc1ccccc1`: in assay [2], the IC50 was more than 100 µM. On to `CC(C)COc1cccc(Nc2ccccc2C(N)=O)c1`, for which the results for the IC50 in assay [1] and in assay [2] were more than 300 µM and 30 µM, respectively.

Turning to `CN(c1ccccc1)c1ccccc1C(N)=O`, the IC50 in assay [1] is 75 µM; in assay [2], more than 100 µM. The like results for `NC(=O)c1ccccc1Nc1cccc(OCCc2ccc(C(F)(F)F)cc2)c1` were, in that order, more than 100 µM and 1.4 µM. Regarding `NC(=O)c1ccccc1Nc1cccc(NC(=O)c2ccccc2)c1`, the IC50 in assay [1] is more than 100 µM; in assay [2], 57 µM. As to `NC(=O)c1ccccc1Oc1ccccc1`, the IC50 in assay [1] and in assay [2] was more than 100 µM in each case. Regarding `CN(C(=O)c1ccccc1)c1cccc(Nc2ccccc2C(N)=O)c1`, the IC50 in assay [1] and in assay [2] was more than 100 µM in each case.

For the compound `NC(=O)c1ccccc1Nc1ccc(Cl)cc1`, the IC50 in assay [1] is 56 µM; in assay [2], more than 100 µM. In the same order, the values of `CN(C(=O)c1ccc(Nc2ccccc2C(N)=O)cc1)c1ccccc1` are more than 100 µM and 69 µM. The like results for `NC(=O)c1ccccc1Nc1cccc(NC(=O)Cc2ccccc2)c1` were, in that order, more than 100 µM and 74 µM. The like results for `NC(=O)c1ccccc1Nc1cccc(C(=O)NCc2ccccc2)c1` were, in that order, more than 100 µM and 39 µM. For the compound `NC(=O)c1ccccc1Nc1cccc(OCCc2ccccc2Cl)c1`, the IC50 was more than 100 µM in assay [1] and 1.5 µM in assay [2]. In the same order, the values of `Cc1ccc(CCOc2cccc(Nc3ccccc3C(N)=O)c2)cc1` are more than 100 µM and 1.6 µM. The like results for `Cc1ccc(Nc2ccccc2C(N)=O)cc1` were, in that order, more than 100 µM and 60 µM. The like results for `NC(=O)c1ccccc1Nc1ccc(/C=C/c2ccccc2)cc1` were, in that order, more than 100 µM and more than 300 µM. Take `CSc1ccc(Nc2ccccc2C(N)=O)cc1`: in assay [2], the IC50 was more than 100 µM. Same read-out and setting: the value for `NC(=O)c1ccccc1Nc1cccc(CO)c1` was more than 100 µM. Consider `NC(=O)c1ccccc1Nc1cccc(OCc2ccccc2)c1`, for which the figures for the IC50 in assay [1] and in assay [2] were more than 300 µM and 54 µM, respectively. For `CC(C)(C)c1ccc(Nc2ccccc2C(N)=O)cc1`, the IC50 in assay [2] is more than 100 µM. Consider `NC(=O)c1ccccc1Nc1cccc(OCCc2ccc(Br)cc2)c1`, for which the IC50 is more than 100 µM in assay [1] and 1.2 µM in assay [2]. The like results for `NC(=O)c1ccccc1Nc1cccc(OCCc2cccc(C(F)(F)F)c2)c1` were, in that order, more than 100 µM and 2.1 µM.

Turning to `NC(=O)c1ccccc1Nc1cccc(/C=C/C(=O)O)c1`, the IC50 in assay [2] is more than 100 µM. `NC(=O)c1ccccc1Nc1cccc(OCCc2cccc(Br)c2)c1`: the IC50 in assay [1] was more than 100 µM; in assay [2], 3.4 µM. Turning to `NC(=O)c1ccccc1Nc1ccc(C(F)(F)F)cc1`, in assay [2], the IC50 was 69 µM.

The values above are taken from ChEMBL document CHEMBL2150931, “Design, synthesis, and biological activity of a novel series of human sirtuin-2-selective inhibitors” (J Med Chem, 2012).
